Assays:
[1] = tested on: Mus musculus; assay: Day of death in lethal test against herpes simplex virus type-1 at 200 mg/kg/day (mean day of death +/-SD); format: ADME, organism-based; conditions: in vivo
Outline: (§1)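 Female Swiss-Webster mice (20–23 g, 10 per group) were infected ip with 10^3 PFU HSV-1 Schooler in 0.3% BSA-PBS. Drug was given sc twice daily in PBS, starting 1 h postinfection, for 5 days. Survival was followed for 21 days. Mean day of death of dead animals was compared with placebo-treated infected controls by Student's t-test.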

[2] = tested on: Mus musculus; assay: Day of death in lethal test against herpes simplex virus type-1 at 12.5 mg/kg/day (mean day of death +/-SD); format: ADME, organism-based; conditions: in vivo; outline: as §1
[3] = tested on: Mus musculus; assay: Number of survivors against Herpes simplex virus type-1 infection in mice at 150 mg/kg/day; format: functional; outline: as §1
[4] = tested on: Mus musculus; assay: Number of survivors against Herpes simplex virus type-2 infection in mice at 200 mg/kg/day; format: functional
Outline: (§2)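 Female Swiss-Webster mice (20–23 g, 10 per group) were infected ip with 10^6 PFU HSV-2 Curtis in 0.3% BSA-PBS. Dosing was sc twice daily in PBS from 1 h postinfection for 5 days. Survival was recorded over 21 days. Mean day of death was computed for dead mice and compared with placebo-treated infected controls by Student's t-test.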

[5] = tested on: Human alphaherpesvirus 1; assay: Antiviral activity against Herpes simplex virus-1 (thymidine kinase deficient strains isolated as BVaraU resistant mutants of HSV-1 (KOS)); format: functional; conditions: read-out: ID50 (the source's name)
Outline: (§3)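 WI-38 monolayers were infected, with virus adsorbed for 1–2 h. They were then overlaid with EMEM maintenance medium (1% carboxymethyl cellulose, 2.5% FBS) containing duplicate drug dilutions. Monolayers were stained after 4–6 days at 37 °C. ID50 was taken as the concentration giving 50% plaque reduction versus virus controls. Titrations were done in duplicate.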

[6] = tested on: Cercopithecine alphaherpesvirus 9; assay: Antiviral activity against Simina varicella virus (G815 strain); format: functional; conditions: read-out: ID50 (the source's name)
Outline: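 Simian varicella virus G815 was grown from infected Vero cells and assayed by plaque reduction on Vero monolayers. Virus was adsorbed 1–2 h, then overlaid with EMEM (1% carboxymethyl cellulose, 2.5% FBS) containing duplicate drug dilutions. Staining was after 4–6 days at 37 °C. ID50 was the concentration giving 50% plaque reduction versus virus controls.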

[7] = tested on: Mus musculus; assay: Number of survivors against Herpes simplex virus type-1 infection in mice at 100 mg/kg/day; format: functional; outline: as §1
[8] = tested on: Human alphaherpesvirus 2; assay: Antiviral activity against Herpes simplex virus-2 (thymidine kinase deficient strains isolated as BVaraU resistant mutants of HSV-1 (KOS)); format: functional; conditions: read-out: ID50 (the source's name)
[9] = tested on: Mus musculus; assay: Day of death in lethal test against herpes simplex virus type-1 at 100 mg/kg/day (mean day of death +/-SD); format: ADME, organism-based; conditions: in vivo; outline: as §1
[10] = tested on: Mus musculus; assay: Protective dose against Herpes simplex virus type type -2 infection in mice at 200 mg/kg; format: functional; conditions: read-out: PD50
Outline: (§4)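 Female Swiss-Webster mice (20–23 g), 10 per group, infected intraperitoneally with 10^6 PFU HSV-2 strain Curtis (Vero freeze-thaw extract) in 0.3% BSA-PBS. Drug given subcutaneously in PBS twice daily from 1 h postinfection for 5 days, doses 12.5–200 mg/kg/day. Survival followed 21 days; PD50 by probit analysis; mean day of death by Student's t-test versus placebo.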

[11] = tested on: Human alphaherpesvirus 3; assay: Antiviral activity against Varicella zoster virus (9021 strain); format: functional; conditions: read-out: ID50 (the source's name); outline: as §3
[12] = tested on: WI-38; assay: Tested for growth inhibition against WI-38 cells; format: functional; conditions: Homo sapiens, read-out: ID50 (the source's name)
Outline: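 WI-38 cells seeded at 1.2 × 10^6 per well, incubated overnight at 37 °C, then refed with growth medium (EMEM, 10% FBS) holding serial drug dilutions or none, for 3 more days at 37 °C. Quadruplicate cultures per concentration trypsinized and counted daily for viable cells by trypan blue exclusion.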

[13] = tested on: Mus musculus; assay: Day of death in lethal test against herpes simplex virus type-2 at 200 mg/kg/day (mean day of death +/-SD); format: ADME, organism-based; conditions: in vivo; outline: as §2
[14] = tested on: Mus musculus; assay: Day of death in lethal test against herpes simplex virus type-2 at 12.5 mg/kg/day (mean day of death +/-SD); format: ADME, organism-based; conditions: in vivo; outline: as §2
[15] = tested on: Human alphaherpesvirus 3; assay: Antiviral activity against Varicella zoster virus (ppIIa strain); format: functional; conditions: read-out: ID50 (the source's name); outline: as §3
[16] = tested on: Human alphaherpesvirus 1; assay: Antiviral activity against Herpes simplex virus-1 (Schooler strain); format: functional; conditions: read-out: ID50 (the source's name); outline: as §3
[17] = tested on: Mus musculus; assay: Day of death in lethal test against herpes simplex virus type-2 at 100 mg/kg/day (mean day of death +/-SD); format: ADME, organism-based; conditions: in vivo; outline: as §2
[18] = tested on: Mus musculus; assay: Number of survivors against Herpes simplex virus type-2 infection in mice at 12.5 mg/kg/day; format: functional; outline: as §2
[19] = tested on: Mus musculus; assay: Number of survivors against Herpes simplex virus type-1 infection in mice at 12.5 mg/kg/day; format: functional; outline: as §1
[20] = Antiviral activity against Herpes simplex virus-1 (KOS strain); format: functional; conditions: Human alphaherpesvirus 1; read-out: ID50 (the source's name); outline: as §3
[21] = tested on: Human betaherpesvirus 5; assay: Antiviral activity against Human cytomegalovirus (AD169 strain); format: functional; conditions: read-out: ID50 (the source's name); outline: as §3
[22] = tested on: Mus musculus; assay: Number of survivors against Herpes simplex virus type-2 infection in mice at 25 mg/kg/day; format: functional; outline: as §2
[23] = tested on: Human alphaherpesvirus 3; assay: Antiviral activity against Varicella zoster virus (Kanno-Kohmura thymidine kinase deficient strain); format: functional; conditions: read-out: ID50 (the source's name); outline: as §3
[24] = tested on: Mus musculus; assay: Protective dose against Herpes simplex virus type type -1 infection in mice at 200 mg/kg; format: functional; conditions: read-out: PD50
Outline: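 Female Swiss-Webster mice (20–23 g), 10 per group, infected intraperitoneally with 10^3 PFU HSV-1 strain Schooler (Vero freeze-thaw extract) in 0.3% BSA-PBS. Subcutaneous dosing in PBS twice daily from 1 h postinfection for 5 days, 12.5–200 mg/kg/day. Survival scored over 21 days; PD50 from survival by probit analysis.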

[25] = tested on: Mus musculus; assay: Number of survivors against Herpes simplex virus type-1 infection in mice at 25 mg/kg/day; format: functional; outline: as §1
[26] = tested on: Mus musculus; assay: Day of death in lethal test against herpes simplex virus type-2 at 150 mg/kg/day (mean day of death +/-SD); format: ADME, organism-based; conditions: in vivo; outline: as §2
[27] = tested on: Mus musculus; assay: Number of survivors against Herpes simplex virus type-1 infection in mice at 50 mg/kg/day; format: functional; outline: as §1
[28] = tested on: Mus musculus; assay: Number of survivors against Herpes simplex virus type-2 infection in mice at 100 mg/kg/day; format: functional; outline: as §2
[29] = tested on: Mus musculus; assay: Day of death in lethal test against herpes simplex virus type-1 at 25 mg/kg/day (mean day of death +/-SD); format: ADME, organism-based; conditions: in vivo; outline: as §1
[30] = tested on: Human alphaherpesvirus 3; assay: Antiviral activity against Varicella zoster virus (Ito strain); format: functional; conditions: read-out: ID50 (the source's name); outline: as §3
[31] = tested on: Mus musculus; assay: Day of death in lethal test against herpes simplex virus type-1 at 50 mg/kg/day (mean day of death +/-SD); format: ADME, organism-based; conditions: in vivo; outline: as §1
[32] = tested on: Mus musculus; assay: Number of survivors against Herpes simplex virus type-1 infection in mice at 200 mg/kg/day; format: functional; outline: as §1
[33] = tested on: Mus musculus; assay: Number of survivors against Herpes simplex virus type-2 infection in mice at 50 mg/kg/day; format: functional; outline: as §4
[34] = tested on: Human alphaherpesvirus 3; assay: Antiviral activity against Varicella zoster virus (Oka strain); format: functional; conditions: read-out: ID50 (the source's name); outline: as §3
[35] = tested on: Human alphaherpesvirus 3; assay: Antiviral activity against Varicella zoster virus (Ellen strain); format: functional; conditions: read-out: ID50 (the source's name); outline: as §3
[36] = tested on: Mus musculus; assay: Number of survivors against Herpes simplex virus type-2 infection in mice at 150 mg/kg/day; format: functional; outline: as §2

Nc1nc2c(ncn2COCCO)c(=O)[nH]1 [ACYCLOVIR]
Mean day of death [1]: 14 | Mean day of death [2]: 8.3 | Survivors [3]: 2 | Survivors [4]: 5 | IC50 [5]: > 440 µM | IC50 [6]: 100 µM | Survivors [7]: 2 | IC50 [8]: > 440 µM | Mean day of death [9]: 9.3 | ED50 [10]: > 200 mg/kg/day | IC50 [11]: 2 µM | IC50 [12]: > 800 µM | Mean day of death [13]: 13 | Mean day of death [14]: 10 | IC50 [15]: 4 µM | IC50 [16]: 0.9 µM | Mean day of death [17]: 13.5 | Survivors [18]: 0 | Survivors [19]: 0 | IC50 [20]: 2 µM | IC50 [21]: 40 µM | Survivors [22]: 0 | IC50 [23]: 100 µM | ED50 [24]: > 200 mg/kg/day | Survivors [25]: 3 | Mean day of death [26]: 13 | Survivors [27]: 1 | Survivors [28]: 2 | Mean day of death [29]: 7.8 | IC50 [30]: 2 µM | Mean day of death [31]: 9 | Survivors [32]: 2 | Survivors [33]: 1 | IC50 [34]: 4 µM | IC50 [35]: 4 µM | Survivors [36]: 4

From ChEMBL document CHEMBL1126655, “Synthesis and antiviral activity of novel isonucleoside analogs” (J Med Chem, 1993)
